Measured values from ChEMBL document CHEMBL4052826, “Design and Synthesis of Novel Reactive Oxygen Species Inducers for the Treatment of Pancreatic Ductal Adenocarcinoma” (J Med Chem, 2018).
The source made the active and inactive calls. No cut-off for these calls is given here.

Key:
PANC-1 [1] = assay: Cytotoxicity against human PANC1 cells assessed as decrease in cell proliferation after 72 hrs by MTT assay; type: functional, cell-based; settings: PANC-1, 72 h
Summary of the method: (§1)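 MTT assay. Cells (3000–8000/well) attached overnight in RPMI1640 with 10% FBS; the GR line was kept with 200 nM gemcitabine. Serial dilutions (30 nM–10 μM for most lines) were applied for 72 h. MTT was added at a final 300 μg/mL for 3 h at 37°C, formazan was dissolved in DMSO and A570 read. Inhibition = (1 − OD treated/OD control) × 100. IC50 given as mean ± SD, three independent experiments.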

BXPC-3 [2] = assay: Cytotoxicity against human BxPC3 cells assessed as decrease in cell proliferation after 72 hrs by MTT assay; type: functional, cell-based; settings: BXPC-3, 72 h; summary of the method: as §1
[3] = Cytotoxicity against HPDEC assessed as decrease in cell proliferation after 72 hrs by MTT assay; type: cell-based; settings: Homo sapiens; summary of the method: as §1
MIA PaCa-2 [4] = assay: Cytotoxicity against gemcitabine-resistant human MIAPaCa2 cells assessed as decrease in cell proliferation after 72 hrs by MTT assay; type: functional, cell-based; settings: MIA PaCa-2, 72 h; summary of the method: as §1
MIA PaCa-2 [5] = assay: Cytotoxicity against human MIAPaCa2 cells assessed as decrease in cell proliferation after 72 hrs by MTT assay; type: functional, cell-based; settings: MIA PaCa-2, 72 h; summary of the method: as §1
MIA PaCa-2 [6] = assay: Inhibition of mtDNA transcription from HSP2 promoter in human MIAPaCa2 cells after 4 hrs by Bru-seq analysis; type: functional, cell-based
Summary of the method: (§2)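 MIA PaCa-2 cells were seeded at 4×10^6 per 10 cm dish and treated the next day for 4 h, with DMSO as control. Bromouridine (2 mM final) was added for the last 30 min. Total RNA was isolated in TRIZOL, and Bru-labelled RNA was immunocaptured, made into cDNA libraries and deep-sequenced. Read-out was nascent signal across mitochondrial heavy-strand (HSP2) and light-strand (LSP) transcripts.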

MIA PaCa-2 [7] = assay: Inhibition of mtDNA transcription from LSP promoter in human MIAPaCa2 cells after 4 hrs by Bru-seq analysis; type: functional, cell-based; summary of the method: as §2
BXPC-3 [8] = assay: Induction of reactive oxygen species generation in human BxPC3 cells assessed as upregulation of HO-1 expression at 5 uM after 4 to 24 hrs by Western blot analysis; type: functional, cell-based
Summary of the method: (§3)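 Immunoblotting. Cells (4×10^5) in 60 mm dishes were treated, lysed 30 min at 4°C and quantified by BCA. 40 μg protein was run on SDS-PAGE and transferred to PVDF. Primary antibodies (1:1000) incubated overnight at 4°C, then Dylight 800 secondary, with fluorescent scanning. Bands were normalized to GAPDH or actin loading controls. Mean ± SD, three independent experiments, Student's t-test.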

[9] = Induction of compound aggregation
MIA PaCa-2 [10] = assay: Downregulation of Sp4 gene expression in human MIAPaCa2 cells at IC50 to 3 times IC50 after 4 hrs by Bru-seq analysis; type: functional, cell-based
[11] = Induction of compound colloidal behavior
MIA PaCa-2 [12] = assay: Induction of unfolded protein response in human MIAPaCa2 cells assessed as upregulation of HSPA5 gene expression after 4 hrs by Bru-seq analysis; type: functional, cell-based
Summary of the method: (§4)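 Nascent RNA sequencing (Bru-seq): 4×10^6 MIA PaCa-2 cells seeded in 10 cm dishes, treated next day for 4 h with drug or DMSO. Bromouridine (2 mM final) added for the last 30 min. Total RNA taken in TRIZOL; labeled RNA immunocaptured, converted to cDNA libraries and deep sequenced. Signal compared with DMSO-treated cells.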

MIA PaCa-2 [13] = assay: Downregulation of Sp1 gene expression in human MIAPaCa2 cells at IC50 to 3 times IC50 after 4 hrs by Bru-seq analysis; type: functional, cell-based
MIA PaCa-2 [14] = assay: Downregulation of COX-3 expression in human MIAPaCa2 cells at 5 uM after 4 to 24 hrs by Western blot method; type: functional, cell-based; summary of the method: as §3
MIA PaCa-2 [15] = assay: Induction of reactive oxygen species generation in human MIAPaCa2 cells at 1.1 to 10 uM after 24 hrs in presence of NAC by H2DCFDA reactivity assay; type: functional, cell-based
Summary of the method: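 H2DCFDA assay. Trypsinized MIA PaCa-2 cells in suspension were loaded with 20 μM H2DCFDA for 30 min at 37°C, washed and plated at 20,000/well. After 30 min they were treated with compound at 10, 3.3 or 1.1 μM. Fluorescence was read at 493/523 nm over time. DMSO basal and unstained controls were included. NAC pretreatment, where used, was 5 mM for 30 min. Duplicates, three independent experiments.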

BXPC-3 [16] = assay: Induction of unfolded protein response in human BxPC3 cells assessed as upregulation of CHOP expression at 5 uM by Western blot analysis; type: functional, cell-based; settings: TDE = time-dependent effect; summary of the method: as §3
PANC-1 [17] = assay: Induction of unfolded protein response in human PANC1 cells assessed as upregulation of CHOP expression at 5 uM by Western blot analysis; type: functional, cell-based; settings: TDE = time-dependent effect
Summary of the method: (§5)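 Cells (4×10^5) seeded in 60 mm dishes, cultured in RPMI1640 with 10% FBS, 5% CO2, 37°C, then compound-treated. Lysed 30 min at 4°C, BCA-quantified, 40 μg protein resolved by SDS-PAGE, transferred to PVDF, probed overnight at 4°C with primary antibodies (1:1000; GAPDH or actin loading control), then Dylight 800 secondary; fluorescence scanned. Bands normalized to loading control; mean ± SD, three independent experiments.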

BXPC-3 [18] = assay: Induction of unfolded protein response in human BxPC3 cells assessed as upregulation of GRP78 expression at 5 uM by Western blot analysis; type: functional, cell-based; settings: TDE = time-dependent effect; summary of the method: as §3
MIA PaCa-2 [19] = assay: Inhibition of mtDNA transcription from HSP1 promoter in human MIAPaCa2 cells at 3 times IC50 after 4 hrs by Bru-seq analysis; type: functional, cell-based; summary of the method: as §4
MIA PaCa-2 [20] = assay: Cytotoxicity against human MIAPaCa2 cells assessed as decrease in cell proliferation after 72 hrs in presence of NAC by MTT assay; type: functional, cell-based
Summary of the method: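 MIA PaCa-2 cells were treated for 72 h with compound in the presence of 5 mM NAC. Viability was read by MTT (final 300 μg/mL, 3 h, A570). Mean ± SD of three independent experiments.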

MIA PaCa-2 [21] = assay: Inhibition of mtDNA transcription from HSP2 promoter in human MIAPaCa2 cells at 3 times IC50 after 4 hrs by Bru-seq analysis; type: functional, cell-based; summary of the method: as §4
PANC-1 [22] = assay: Induction of reactive oxygen species generation in human PANC1 cells assessed as upregulation of HO-1 expression at 5 uM after 4 to 24 hrs by Western blot analysis; type: functional, cell-based; summary of the method: as §3
MIA PaCa-2 [23] = assay: Induction of unfolded protein response in human MIAPaCa2 cells assessed as upregulation of DDIT3 gene expression after 4 hrs by Bru-seq analysis; type: functional, cell-based
MIA PaCa-2 [24] = assay: Induction of unfolded protein response in human MIAPaCa2 cells assessed as upregulation of CHOP expression at 5 uM by Western blot analysis; type: functional, cell-based; settings: TDE = time-dependent effect; summary of the method: as §3
MIA PaCa-2 [25] = assay: Induction of unfolded protein response in human MIAPaCa2 cells assessed as upregulation of GRP78 expression at 5 uM by Western blot analysis; type: functional, cell-based; settings: TDE = time-dependent effect; summary of the method: as §5
MIA PaCa-2 [26] = assay: Induction of reactive oxygen species generation in human MIAPaCa2 cells assessed as upregulation of HMOX1 gene expression after 4 hrs by Bru-seq analysis; type: functional, cell-based
PANC-1 [27] = assay: Induction of unfolded protein response in human PANC1 cells assessed as upregulation of GRP78 expression at 5 uM by Western blot analysis; type: functional, cell-based; settings: TDE = time-dependent effect; summary of the method: as §5
MIA PaCa-2 [28] = assay: Inhibition of mtDNA transcription from LSP promoter in human MIAPaCa2 cells at 3 times IC50 after 4 hrs by Bru-seq analysis; type: functional, cell-based; summary of the method: as §4
MIA PaCa-2 [29] = assay: Induction of apoptosis signaling in human MIAPaCa2 cells at 3 times IC50 after 4 hrs by IPA analysis; type: functional, cell-based
MIA PaCa-2 [30] = assay: Induction of reactive oxygen species generation in human MIAPaCa2 cells assessed as upregulation of HO-1 expression at 5 uM after 4 to 24 hrs by Western blot analysis; type: functional, cell-based; summary of the method: as §3
MIA PaCa-2 [31] = assay: Induction of reactive oxygen species generation in human MIAPaCa2 cells assessed as upregulation of NQO1 expression at 5 uM after 4 to 24 hrs by Western blot analysis; type: functional, cell-based; summary of the method: as §3
BXPC-3 [32] = assay: Induction of reactive oxygen species generation in human BxPC3 cells assessed as upregulation of NQO1 expression at 5 uM after 4 to 24 hrs by Western blot analysis; type: functional, cell-based; summary of the method: as §3
MIA PaCa-2 [33] = assay: Induction of reactive oxygen species generation in human MIAPaCa2 cells assessed as upregulation of NQO1 gene expression after 4 hrs by Bru-seq analysis; type: functional, cell-based
MIA PaCa-2 [34] = assay: Downregulation of Sp3 gene expression in human MIAPaCa2 cells at IC50 to 3 times IC50 after 4 hrs by Bru-seq analysis; type: functional, cell-based

O=C(NCCC[P+](c1ccccc1)(c1ccccc1)c1ccccc1)c1cccc(NC2=CC(=O)c3ncncc3C2=O)c1
IC50 (PANC-1 [1]): 14.3 µM | IC50 (BXPC-3 [2]): 21.3 µM | IC50 [3]: 24.3 µM | IC50 (MIA PaCa-2 [4]): 16.2 µM

Nc1ccc(-c2ccc(NC3=CC(=O)c4ncncc4C3=O)cc2)cc1
IC50 (PANC-1 [1]): 3.7 µM | IC50 (BXPC-3 [2]): 3.5 µM | IC50 (MIA PaCa-2 [5]): 2.5 µM

Nc1ccc(C(=O)NCCC[P+](c2ccccc2)(c2ccccc2)c2ccccc2)cc1
IC50 (PANC-1 [1]): > 30 µM | IC50 (BXPC-3 [2]): > 30 µM | IC50 (MIA PaCa-2 [5]): > 30 µM

COc1ccc(NC2=CC(=O)c3ncncc3C2=O)cc1
IC50 (PANC-1 [1]): 0.8 µM | IC50 (BXPC-3 [2]): 1.7 µM | IC50 (MIA PaCa-2 [5]): 1.9 µM

O=C1C(Nc2ccc(-c3ccc(F)cc3)cc2)=CC(=O)c2ncncc21
IC50 (PANC-1 [1]): 3.2 µM | IC50 (BXPC-3 [2]): 4.4 µM | IC50 (MIA PaCa-2 [5]): 3.5 µM

Nc1cccc(C(=O)NCCC[P+](c2ccccc2)(c2ccccc2)c2ccccc2)c1
IC50 (PANC-1 [1]): > 30 µM | IC50 (BXPC-3 [2]): > 30 µM | IC50 (MIA PaCa-2 [5]): > 30 µM

CC[C@@]1(O)C(=O)OCc2c1cc1n(c2=O)Cc2cc3ccccc3nc2-1
inhibition (MIA PaCa-2 [6]): inactive | inhibition (MIA PaCa-2 [7]): inactive

O=C1C(Nc2ccc(CO)cc2)=CC(=O)c2ncncc21
IC50 (PANC-1 [1]): 1 µM | IC50 (BXPC-3 [2]): 5.7 µM | IC50 (MIA PaCa-2 [5]): 3.5 µM

O=C1C=CC(=O)c2ncncc21
IC50 (PANC-1 [1]): 18 µM | IC50 (BXPC-3 [2]): 19.4 µM | IC50 (MIA PaCa-2 [5]): 9.4 µM

O=C1C(NCc2ccc(F)cc2)=CC(=O)c2ncncc21
IC50 (PANC-1 [1]): 1 µM | IC50 (BXPC-3 [2]): 1.4 µM | IC50 (MIA PaCa-2 [5]): 1.7 µM

COC(=O)c1ccc(NC2=CC(=O)c3ncncc3C2=O)cc1
IC50 (PANC-1 [1]): 1.1 µM | IC50 (BXPC-3 [2]): 5.8 µM | IC50 (MIA PaCa-2 [5]): 2.2 µM

CC(=O)c1cccc(NC2=CC(=O)c3ncncc3C2=O)c1
Activity (BXPC-3 [8]): Active | Activity [9]: Active | Activity (MIA PaCa-2 [10]): inactive | Activity [11]: Active | Activity (MIA PaCa-2 [12]): Dose-dependent effect | Activity (MIA PaCa-2 [13]): inactive | Activity (MIA PaCa-2 [14]): Active | Activity (MIA PaCa-2 [15]): inactive | Activity (BXPC-3 [16]): Tde | IC50 (PANC-1 [1]): 0.9 µM | IC50 (BXPC-3 [2]): 5.2 µM | IC50 [3]: 4.5 µM | Activity (PANC-1 [17]): Tde | Activity (BXPC-3 [18]): Tde | IC50 (MIA PaCa-2 [5]): 2.3 µM | inhibition (MIA PaCa-2 [19]): inactive | Activity (MIA PaCa-2 [20]): inactive | inhibition (MIA PaCa-2 [21]): Active | IC50 (MIA PaCa-2 [4]): 3.6 µM | Activity (PANC-1 [22]): inactive | Activity (MIA PaCa-2 [23]): Dose-dependent effect | Activity (MIA PaCa-2 [24]): Tde | Activity (MIA PaCa-2 [25]): Tde | Activity (MIA PaCa-2 [26]): Dose-dependent effect | Activity (PANC-1 [27]): Tde | inhibition (MIA PaCa-2 [28]): Active | Activity (MIA PaCa-2 [29]): Active | Activity (MIA PaCa-2 [30]): Active | Activity (MIA PaCa-2 [31]): inactive | Activity (BXPC-3 [32]): inactive | Activity (MIA PaCa-2 [33]): Dose-dependent effect | Activity (MIA PaCa-2 [34]): inactive

O=C1C(Nc2ccc(OC(F)(F)F)cc2)=CC(=O)c2ncncc21
IC50 (PANC-1 [1]): 0.9 µM | IC50 (BXPC-3 [2]): 0.9 µM | IC50 (MIA PaCa-2 [5]): 1.4 µM
